{"source": "ChEMBL document CHEMBL4834471", "about": "(J Med Chem, 2021)", "key": {"Mus musculus [1]": {"tested_on": "Mus musculus", "assay": "Antiinflammatory activity against ovalbumin-induced airway hyperreactivity in BALB/c mouse assessed as reduction in LTB4 and isomers level in lung tissue at 10 mg/kg, po pretreated with compound for 60 mins prior to ovalbumin stimulation on day 0 and 7 and […] by UPLC-MS/MS analysis", "format": "functional, organism-based", "outline": "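Mice gavaged with 10 mg/kg 60 min before ovalbumin sensitization on days 0 and 7. Lung tissue taken on […] and LTB4 plus its isomers quantified as pg/mg lung tissue; n = 5 mice; two-tailed unpaired t-test of log data.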"}, "Monocyte": {"tested_on": "Monocyte", "assay": "Cytotoxicity against human monocytes assessed as reduction in LDH release at 1 to 10 uM after 2 to 24 hrs by CytoTox96 nonradioactive assay", "format": "cell-based", "conditions": "dose lower 1 µM, time lower 2 hrs, dose upper 10 µM, time upper 24 hrs", "outline": "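Monocytes at 4 × 10^5/mL in monocyte medium treated 2 or 24 h at 37 °C, 5% CO2, with 0.1% DMSO vehicle. LDH release measured by CytoTox 96 kit, with Triton X-100 (0.8%) defining maximum release.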"}, "[2]": {"molecular_target": "T1, Prostaglandin G/H synthase 2 (Homo sapiens) (UniProt P35354)", "T1 sequence (whole entry)": "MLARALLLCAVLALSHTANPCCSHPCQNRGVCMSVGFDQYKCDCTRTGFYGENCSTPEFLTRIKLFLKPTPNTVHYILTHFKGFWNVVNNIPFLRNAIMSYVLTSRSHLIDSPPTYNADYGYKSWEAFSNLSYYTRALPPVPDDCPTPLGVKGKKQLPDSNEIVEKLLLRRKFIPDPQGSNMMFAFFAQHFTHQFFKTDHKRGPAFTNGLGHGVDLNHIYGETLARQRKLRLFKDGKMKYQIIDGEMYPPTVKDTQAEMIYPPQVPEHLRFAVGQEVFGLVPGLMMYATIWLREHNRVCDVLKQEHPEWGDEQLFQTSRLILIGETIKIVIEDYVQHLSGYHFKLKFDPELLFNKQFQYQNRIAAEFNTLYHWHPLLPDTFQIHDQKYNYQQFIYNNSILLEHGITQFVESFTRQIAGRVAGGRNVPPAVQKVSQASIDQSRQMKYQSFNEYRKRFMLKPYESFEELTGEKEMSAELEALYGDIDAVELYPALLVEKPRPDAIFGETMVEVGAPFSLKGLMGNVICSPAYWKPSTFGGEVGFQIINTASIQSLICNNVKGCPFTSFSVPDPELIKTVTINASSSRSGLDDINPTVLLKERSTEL", "assay": "Inhibition of recombinant human COX-2 assessed as reduction in 12-HHT formation at 10 uM using arachidonic acid as substrate preincubated for 6 mins followed by substrate addition by RPL-HPLC method"}, "[3]": {"molecular_target": "T2, Bifunctional epoxide hydrolase 2 (Homo sapiens) (UniProt P34913)", "T2 sequence (whole entry)": "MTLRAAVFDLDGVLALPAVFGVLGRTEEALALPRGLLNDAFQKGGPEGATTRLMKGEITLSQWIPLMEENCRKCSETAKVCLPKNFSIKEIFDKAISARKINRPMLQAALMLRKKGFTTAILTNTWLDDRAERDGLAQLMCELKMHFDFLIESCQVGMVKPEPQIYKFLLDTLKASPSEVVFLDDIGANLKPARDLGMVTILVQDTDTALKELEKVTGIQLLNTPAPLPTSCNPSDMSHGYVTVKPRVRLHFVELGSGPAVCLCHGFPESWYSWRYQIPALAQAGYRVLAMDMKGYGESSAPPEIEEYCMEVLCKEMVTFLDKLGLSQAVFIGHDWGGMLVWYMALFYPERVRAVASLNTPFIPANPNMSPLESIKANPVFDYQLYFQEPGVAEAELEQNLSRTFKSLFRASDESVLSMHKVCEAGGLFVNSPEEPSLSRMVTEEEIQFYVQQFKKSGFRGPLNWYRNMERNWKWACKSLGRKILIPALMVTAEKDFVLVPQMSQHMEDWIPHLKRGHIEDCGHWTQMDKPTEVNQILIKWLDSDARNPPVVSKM", "assay": "Inhibition of recombinant human sEH expressed in Sf9 insect cells at 10 uM using PHOME as substrate preincubated for 10 mins followed by substrate addition and measured after 60 mins by fluorescence microplate method", "conditions": "time 70.0 min"}, "[4]": {"molecular_target": "T3, Polyunsaturated fatty acid lipoxygenase ALOX15 (Homo sapiens) (UniProt P16050)", "T3 sequence (whole entry)": "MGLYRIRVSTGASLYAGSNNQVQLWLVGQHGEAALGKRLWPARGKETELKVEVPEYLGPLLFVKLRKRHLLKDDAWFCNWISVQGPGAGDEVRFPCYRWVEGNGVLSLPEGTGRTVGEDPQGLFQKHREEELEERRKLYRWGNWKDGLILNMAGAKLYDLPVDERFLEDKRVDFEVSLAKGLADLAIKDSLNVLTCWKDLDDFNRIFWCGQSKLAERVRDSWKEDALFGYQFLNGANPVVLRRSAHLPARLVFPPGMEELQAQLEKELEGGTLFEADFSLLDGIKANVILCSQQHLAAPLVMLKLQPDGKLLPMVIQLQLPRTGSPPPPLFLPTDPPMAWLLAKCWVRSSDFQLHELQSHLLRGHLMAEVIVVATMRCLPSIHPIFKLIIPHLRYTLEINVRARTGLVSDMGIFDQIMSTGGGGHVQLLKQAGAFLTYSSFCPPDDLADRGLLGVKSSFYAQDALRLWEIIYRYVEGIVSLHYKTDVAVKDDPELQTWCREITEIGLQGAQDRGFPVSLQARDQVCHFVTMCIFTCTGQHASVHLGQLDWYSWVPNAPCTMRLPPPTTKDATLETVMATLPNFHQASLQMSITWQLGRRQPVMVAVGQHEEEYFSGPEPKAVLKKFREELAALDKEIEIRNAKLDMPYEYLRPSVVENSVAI", "assay": "Inhibition of 15-LOX in human PMNL assessed as reduction in 15-LOX product formation at 0.03 to 0.2 uM treated with AA and A23187 by RP-HPLC method", "format": "tissue-based", "conditions": "dose 0.03-0.2 µM"}, "Keratinocyte": {"tested_on": "Keratinocyte", "assay": "Cytotoxicity against human Keratinocytes assessed as reduction in cell viability at 10 to 100 uM after 24 hrs by MTT assay", "format": "cell-based", "conditions": "dose 10-100 µM"}, "Mus musculus [5]": {"tested_on": "Mus musculus", "assay": "Antiinflammatory activity in zymosan-induced CD-1 mouse peritonitis model assessed as reduction in immune cell infiltration into peritoneal cavity at 10 mg/kg, ip preincubated with compound for 30 mins followed by zymosan addition and measured after 4 hrs", "format": "functional, organism-based", "conditions": "time 270.0 min", "outline": "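Zymosan peritonitis with compound 10 mg/kg i.p. Vascular permeability assessed at 30 min after zymosan. Exudate LTB4 (ELISA) and peritoneal immune cell infiltration assessed at 4 h. Two-tailed unpaired t-test of log data.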"}, "[6]": {"assay": "Drug concentration in plasma of CD-1 mouse at 30 mg/kg, po after 30 mins", "format": "ADME, organism-based", "outline": "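Oral dosing at 30 mg/kg in zymosan peritonitis; mice killed 30 min after zymosan injection. Compound concentrations measured in plasma and in peritoneal exudate.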"}, "Mus musculus [7]": {"tested_on": "Mus musculus", "assay": "Antiinflammatory activity BALB/c mouse assessed as restoration of salbutamol-induced adrenergic bronchial relaxation at 10 mg/kg, po administered on day 0 and 7 and measured upto 21 days", "format": "functional, organism-based", "conditions": "time day <=21"}}, "note": "Calls of active or inactive are those of the source. The rule behind the calls is not given here.", "data": [{"smiles": "C/C(=C\\CC/C(C)=C/CC[C@]1(C)CCc2c(C)c(O)c(C)c(C)c2O1)CCC=C(CO)CO", "values": [{"measurement": "Activity", "setting": "Mus musculus [1]", "value": "Active"}, {"measurement": "Activity", "setting": "Monocyte", "value": "Toxic"}, {"measurement": "inhibition", "setting": "[2]", "value": "inactive"}, {"measurement": "inhibition", "setting": "[3]", "value": "inactive"}, {"measurement": "inhibition", "setting": "[4]", "value": "inactive"}, {"measurement": "Activity", "setting": "Keratinocyte", "value": "Non-Toxic"}, {"measurement": "Activity", "setting": "Mus musculus [5]", "value": "Active"}, {"measurement": "concentration at 0.5 h", "setting": "[6]", "value": 20, "unit": "nM"}, {"measurement": "Activity", "setting": "Mus musculus [7]", "value": "Active"}]}]}
